The values below come from PMC3834432 (Toxicological Research, 2012).

The nature of this series: Micro-SPECT/CT imaging. Type of series: in vivo. As to conditions: normal female ICR mice; 37 MBq i.v.; SPECT image at 30 min post injection. The gist of the method: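 Female ICR mice, obtained at 7 weeks old from a specific pathogen-free colony, were held three weeks for quarantine and adaptation. Housing was 23 ± 2 °C, 50 ± 5% humidity, 12 h light/dark, with diet and water ad libitum. Under 2% isoflurane, lying prone, mice were imaged on a small-animal SPECT/CT with a single-pinhole high-sensitivity mouse collimator.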

On to “Gly-Gly- Gly-Gly-Gly [^99mTc-tricarbonyl-Gly(5)]”, for which the “Blood clearance (SPECT image, words)” value is reported as “fast blood clearance”. As to Gly-Gly-Gly [^99mTc-tricarbonyl-Gly(3)], the “Blood clearance (SPECT image, words)” value is on record as “fast blood clearances” and the “Excretion / clearance from the body (SPECT image, words)” value was “good clearance property in vivo”.
